# Laboratory results reported in ChEMBL document CHEMBL1131185, “Syntheses of new isodethiaazacephems as potent antibacterial agents” (1998).
# How the values were obtained:
# Escherichia coli = assay: In Vitro minimal inhibitory concentration against Escherichia coli (ATCC 39188); format: functional
# How it was run: (§1)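 Serial broth dilution in heart infusion broth. Inoculum was a 10^-4 dilution of an overnight culture. Seeded antibiotic-containing tubes were incubated 37 °C for 20 h. […] Values are the average of triplicate determinations.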
# Klebsiella pneumoniae = assay: In Vitro minimal inhibitory concentration against Klebsiella pneumoniae (NCTC 418); format: functional; how it was run: as §1
# Pseudomonas aeruginosa = assay: In Vitro minimal inhibitory concentration against Pseudomonas aeruginosa (1101-75); format: functional; how it was run: as §1
# Salmonella typhi = assay: In Vitro minimal inhibitory concentration against Salmonella typhi (O-901); format: functional, Salmonella enterica subsp. enterica serovar Typhi; details: Salmonella enterica
# How it was run: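 Serial broth dilution MIC. Inoculum: overnight culture diluted 10^-4 in heart infusion broth. Seeded antibiotic-containing broth tubes incubated 20 h at 37 °C. MIC is the lowest concentration preventing visible growth. Concentrations tested up to 128 μg/mL. Values are the average of triplicate determinations.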
# Staphylococcus aureus = assay: In Vitro minimal inhibitory concentration against Staphylococcus aureus (FDA 209P); format: functional; how it was run: as §1
Structure (SMILES),MIC (Escherichia coli) [µg/mL],MIC (Klebsiella pneumoniae) [µg/mL],MIC (Pseudomonas aeruginosa) [µg/mL],MIC (Salmonella typhi) [µg/mL],MIC (Staphylococcus aureus) [µg/mL]
O=C(Cc1ccccc1)N[C@@H]1C(=O)N2C(C(=O)OCc3ccccc3)=C(OS(=O)(=O)C(F)(F)F)NC[C@H]12 (racemic),> 128,> 128,> 128,> 128,> 128
O=C(Cc1ccccc1)N[C@@H]1C(=O)N2C(C(=O)O)=C(O)NC[C@H]12 (racemic),94.7,> 128,> 128,> 128,29.5
CS(=O)(=O)C1=C(O)NC[C@@H]2[C@H](NC(=O)Cc3ccccc3)C(=O)N12 (racemic),> 128,> 128,> 128,> 128,> 128
CC1=C(C(=O)O)N2C(=O)[C@@H](NC(=O)Cc3ccccc3)[C@H]2SC1,13.1,2.98,100,24.5,0.64
CO/N=C(\C(=O)N[C@@H]1C(=O)N2C(C(=O)O)=C(COC(C)=O)CS[C@H]12)c1csc(N)n1 [CEFOTAXIME],0.25,10.2,62.4,20.3,0.08
CS(=O)(=O)OC1=C(C(=O)OCc2ccccc2)N2C(=O)[C@@H](NC(=O)Cc3ccccc3)[C@H]2CN1 (racemic),> 128,> 128,> 128,> 128,> 128
O=C(Cc1ccccc1)N[C@@H]1C(=O)N2C(C(=O)O)=C(OS(=O)(=O)C(F)(F)F)NC[C@H]12 (racemic),0.09,0.24,1.15,0.68,0.01
CC1(C)S[C@@H]2[C@H](NC(=O)Cc3ccccc3)C(=O)N2[C@H]1C(=O)O [PENICILLIN G],2.3,> 128,> 128,> 128,0.4
CS(=O)(=O)OC1=C(C(=O)O)N2C(=O)[C@@H](NC(=O)Cc3ccccc3)[C@H]2CN1 (racemic),0.95,0.68,4.38,1.2,0.07
CS(=O)(=O)C1(C(=O)O)C(=O)NC[C@@H]2[C@H](NC(=O)Cc3ccccc3)C(=O)N21 (stereo not given in full),97.2,51,120,65.3,48.5
